In ChEMBL document CHEMBL1159065, “Conjugates of desferrioxamine B (DFOB) with derivatives of adamantane or with orally available chelators as potential agents for treating iron overload” (J Med Chem, 2010):
≈ marks a conversion by molar mass, not a printed value. Calls of active or inactive are those of the source. The rule behind the calls is not given here.

Tests used:
[1] = Toxicity in human SK-N-MC cells by MTT method; assay type: cell-based
How it was run: (§1)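 MTT proliferation assay giving IC50; MTT colour checked proportional to viable cell number by Trypan blue (SK-N-MC) or total cell protein (MDCK II). SK-N-MC grown as in earlier work; MDCK II cultured by standard procedures.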

[2] = Toxicity in MDCK cells by MTT method; assay type: cell-based, Canis lupus familiaris; details: dog; how it was run: as §1
[3] = target: Serotransferrin (Homo sapiens) (UniProt P02787); test: Inhibition of [59Fe] uptake from [59Fe]transferrin in human SK-N-MC cells at 50 uM after 3 hrs relative to relative to desferrioxamine B; assay type: cell-based
Serotransferrin (Homo sapiens), sequence (P02787 whole entry): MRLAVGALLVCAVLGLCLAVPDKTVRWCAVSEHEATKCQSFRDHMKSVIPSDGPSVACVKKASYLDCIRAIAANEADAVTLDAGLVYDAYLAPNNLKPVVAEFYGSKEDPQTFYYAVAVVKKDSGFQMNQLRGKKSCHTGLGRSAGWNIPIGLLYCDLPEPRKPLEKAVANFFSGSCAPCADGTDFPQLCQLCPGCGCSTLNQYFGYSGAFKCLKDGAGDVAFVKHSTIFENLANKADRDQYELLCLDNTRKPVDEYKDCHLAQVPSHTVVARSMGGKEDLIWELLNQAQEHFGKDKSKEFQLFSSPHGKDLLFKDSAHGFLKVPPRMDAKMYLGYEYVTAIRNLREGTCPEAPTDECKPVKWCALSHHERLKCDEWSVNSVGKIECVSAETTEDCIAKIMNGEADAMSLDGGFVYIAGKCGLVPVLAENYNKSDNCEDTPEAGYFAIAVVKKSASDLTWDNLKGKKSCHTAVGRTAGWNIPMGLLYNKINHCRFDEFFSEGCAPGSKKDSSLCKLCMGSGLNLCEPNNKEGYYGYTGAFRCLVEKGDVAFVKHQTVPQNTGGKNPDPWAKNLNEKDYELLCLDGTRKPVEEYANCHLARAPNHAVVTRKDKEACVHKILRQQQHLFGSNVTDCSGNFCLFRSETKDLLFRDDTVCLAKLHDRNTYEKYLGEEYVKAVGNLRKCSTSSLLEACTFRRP
How it was run: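 SK-N-MC cells incubated with 59Fe-Tf (0.75 μM) plus chelator (50 μM), 3 h at 37 °C; washed four times in ice-cold PBS, then Pronase (1 mg/mL) 30 min at 4 °C. Pronase-insensitive pellet after centrifugation taken as internalized 59Fe, expressed as % of untreated control. Mean ± SD, three experiments, triplicate determinations each.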

[4] = Partition coefficient, log P by shake flask method; assay type: physicochemical; details: octanol/water
SK-N-MC [5] = test: Induction of [59Fe] mobilization in human SK-N-MC cells prelabeled with [59Fe]transferrin at 50 uM after 3 hrs relative to untreated control; assay type: functional
How it was run: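 Cells prelabeled with 59Fe-Tf (0.75 μM), 3 h, 37 °C; washed four times in ice-cold PBS, then exposed to chelator (50 μM) 3 h at 37 °C. Medium removed by Pasteur pipet; gamma counting of cell pellet and supernatant gives released 59Fe as % of cellular 59Fe. Mean ± SD, three experiments, triplicate determinations each.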

[6] = Partition coefficient, log P by RP-HPLC; assay type: physicochemical; details: octanol/water
SK-N-MC [7] = test: Induction of [59Fe] mobilization in human SK-N-MC cells prelabeled with [59Fe]transferrin at 50 uM after 3 hrs relative to desferrioxamine B; assay type: functional
How it was run: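 Cells were prelabeled with 59Fe-Tf (0.75 μM) for 3 h at 37 °C, washed four times with ice-cold PBS, then exposed to chelator (50 μM) for 3 h at 37 °C. Released 59Fe in the medium and cell-pellet 59Fe were counted by γ-counter. DFOB was run in parallel. Data are mean ± SD of three experiments, each with triplicate determinations.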

[8] = target: Serotransferrin (Homo sapiens) (UniProt P02787); test: Inhibition of [59Fe] uptake from [59Fe]transferrin in human SK-N-MC cells assessed as at 50 uM after 3 hrs relative to untreated control; values are per cent of control
[9] = Solubility in water; assay type: physicochemical

Compound	IC50 [1] [µM]	IC50 [2] [µM]	inhibition [3]	logP [4]	Activity (SK-N-MC [5])	logP [6]	fold change (FC) (SK-N-MC [7])	residual activity [8] [%]	solubility [9] [mM]
CC(=O)N(O)CCCCCNC(=O)CCC(=O)N(O)CCCCCNC(=O)CCC(=O)N(O)CCCCCNC(=O)c1ccc(-n2nc(-c3ccccc3O)nc2-c2ccccc2O)cc1	20.6	23.4	Active	2.17	Active	3.02	–	–	–
CC(=O)N(O)CCCCCNC(=O)CCC(=O)N(O)CCCCCNC(=O)CCC(=O)N(O)CCCCCNC(=O)C12CC3CC(CC(C3)C1)C2	174	119	Active	2.11	–	1.29	2.2	–	–
c1ccc2ccccc2c1	–	–	–	3.32	–	–	–	–	–
CC(=O)N(O)CCCCCNC(=O)CCC(=O)N(O)CCCCCNC(=O)CCC(=O)N(O)CCCCCNC(=O)Cn1ccc(=O)c(O)c1C	> 200	> 300	–	-1.29	–	-1.16	–	–	–
CC(=O)N(O)CCCCCNC(=O)CCC(=O)N(O)CCCCCNC(=O)CCC(=O)N(O)CCCCCNC(=O)C12CC3CC(CC(O)(C3)C1)C2	> 200	> 100	–	0.29	inactive	-0.11	–	–	–
Cc1c(O)c(=O)ccn1C [DEFERIPRONE]	166	–	–	-1.02	inactive	–	–	–	–
CC(=O)N(O)CCCCCNC(=O)CCC(=O)N(O)CCCCCNC(=O)CCC(=O)N(O)CCCCCNC(=O)C12CC3CC(C)(CC(C)(C3)C1)C2	92.4	163	Active	2.92	–	1.95	3	18	–
O=C(O)c1ccc(-n2nc(-c3ccccc3O)nc2-c2ccccc2O)cc1 [DEFERASIROX]	20.5	–	–	3.8	–	–	–	39	–
CC(=O)N(O)CCCCCNC(=O)CCC(=O)N(O)CCCCCNC(=O)CCC(=O)N(O)CCCCCNC(=O)CC12CC3CC(CC(C3)C1)C2	167	226	Active	2.21	–	1.47	2.8	–	–
COC(=O)c1ccccc1C(=O)OC [DIMETHYL PHTHALATE]	–	–	–	1.61	–	–	–	–	–
CC(=O)N(O)CCCCCNC(=O)CCC(=O)N(O)CCCCCNC(=O)CCC(=O)N(O)CCCCCN [DEFEROXAMINE]	16	9.49	–	–	12%	–	–	87	400 (≈ 224 mg/mL)
CN(C)C(=S)NN=C(c1ccccn1)c1ccccn1	–	–	–	–	–	–	–	12	–
CC(=O)N(O)CCCCCNC(=O)CCC(=O)N(O)CCCCCNC(=O)CCC(=O)N(O)CCCCCNC(=O)COc1ccc(C)cc1	> 200	> 150	Active	1.68	Active	0.93	–	–	–
c1ccc2c(c1)oc1ccccc12 [DIBENZOFURAN]	–	–	–	4.04	–	–	–	–	–
